Measured values as given in the EternaBench riboswitch data.

Test system: MS2 coat protein
Test: apparent Kd, MS2 coat protein; higher = weaker binding; RNA-MaP array; FMN 200 µM where present
Summary of the method: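 Designs were transcribed by stalled E. coli RNA polymerase on Illumina sequencing-chip clusters. They were titrated with SNAP-549-labelled MS2 coat protein from 0.7 or 1.5 nM, doubling to 3 µM, without and then with constant ligand. Buffer: 100 mM Tris-HCl pH 7.5, 80 mM KCl, 4 mM MgCl2, BSA, DTT, yeast tRNA, Tween-20. Green signal was normalised to red-channel RNA signal and control-cluster median Fmax. Apparent Kd is the median of filtered per-cluster binding-curve fits.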

[1] = designed as: OFF switch for flavin mononucleotide, no ligand
[2] = ligand present: flavin mononucleotide, designed as: OFF switch for flavin mononucleotide
[3] = designed as: ON switch for flavin mononucleotide, no ligand
[4] = ligand present: flavin mononucleotide, designed as: ON switch for flavin mononucleotide

| Sequence | apparent Kd [1] [nM] | apparent Kd [2] [nM] | apparent Kd [3] [nM] | apparent Kd [4] [nM] |
| --- | --- | --- | --- | --- |
| UCCGUAAUUCUGAGCUUCGCGAUGAGAAGGGUAGAGGCUGGGUCCUACAUGAGGAUCACCCAUGUACAGGAUAUCAUUGCACGA | 14.1 | 30.3 |  |  |
| GGACGUCACAUCUACAUGAGGAUCACCCAUGUCGAAAGACAUGAGGAUAUGCAUCCUAAUUGGAUGCAGAAGGCAUGGACGUCC |  |  | 667 | 69.7 |
| GUCGGAAACGACAAGUCAGCUCGUGAGGAUAUACAAUAUUAAAAGAUCACAUGAGGAUCACCCAUGUAGAAGGCACGAGCUGAU | 31.7 | 442 |  |  |
| CUCGAGUCAAGGCUCGCGAGUACACAGGAUAUGAAAAGUCACAUGAGGAUCACCCAUGUCCAAAAUCAGAAGGGUGAGACUAAG |  |  | 764 | 222 |
| UGAGCCUCGUGAGGAUAUACAUGAGGAUCACCCAUGUAAUAAAGUGAACGGAGGUAACUCCGAAUGUAGAAGGCACGAGGCUCA | 38 | 306 |  |  |
| UGGUUGGGAGGAUAUCCAAUAUAUGACAUGAGGAUCACCCAUGUUUCCACUCGUACCUCCGGAGAAGGCCCUUCCC | 21.7 | 20.7 |  |  |
| GUAUAUAUUACAUGAGGAUCACCCAUGUCAGAACGGGUAAUCAGAAGGUAUUAUUAGAGAAAGAGUAAGGAUAUGAUUAUAUAC |  |  | 622 | 181 |
| GCCUUCGCAUGAGGAUAUGCUCCGGUUUCCGGAGCAGAAGGCAUGUCAUAAGACAUGAGGAUCACCCAUGUAGUUAAGAAGGCA |  |  | 570 | 31.7 |
| ACAUGAGGAUCACCCAUGUAUUACAUGGUUAAGUUUAUUAACAGAAGGCGAAAAUACUUAUUGUUCGAGGAUAUGUAAUCAAUU | 38 | 54.3 |  |  |
| AUGAGGUCAGGAUAUGCAUGGCGGGACUUGCGUCGUGGCGUGGAGAAGGGACAUGAGGAUCACCCAUGUGGAGA | 84.6 | 76.1 |  |  |
| UUGGACGUCGUAGGAUAUGUAGGAUAAUCCUACAUGAGGAUCACCCAUGUUGACAUGGAAGAAGGACAGAAGGACGAUGUCCAU |  |  | 1120 | 87.5 |
| CAUUCUUUUCCGGAGGAUAUGCUACCCUUUACAUGAGGAUCACCCAUGUUACCCUCUUCUUGUCAGUAGAAGGCCGUUUCUUAAC |  |  | 27.4 | 25.1 |
| CGUAUAUGGGAGAAGGCAUGUCCCAAAGGGCCAUGAGGAUAUCCUAAGUGUACGCUUUGCGACAUGAGGAUCACCCAUGUAGCA |  |  | 7.07 | 5.75 |
| GGGUACAUCGGAGGAUAUCAUGUAAAUACAUGAGGAUCACCCAUGUCGAUGGAGACAUCGGAGAUUGAGAAGGCCGAUCUACCG |  |  | 213 | 9.94 |
| AAGAAAGUAUUGCGAGGGUAGGAGCAGGAUAUCCCAUUGGCCCUCACAUGAGGAUCACCCAUGUGGGAGAAGGGCUAUUACGUU | 6.51 | 13.2 |  |  |
| UAAAAUUUAUGAUAUUAUGACAGUAGAAGGCUAUACAUGUUGAUACAUGAGGAUCACCCAUGUAUAGAGGAUAUAUACAUUUAU | 845 | 832 |  |  |
| UGUUCUAUGUAGAAGGCCCAUAUCUGUAUUUAGGGAGGAUAUACAUGAGGAUCACCCAUGUGUAGAGCUGGUGGACUGGUCAGC | 13.6 | 38.9 |  |  |
| AGUAGAUCAGGAUAUACGUAAAUGGUAAUUAUGUAACUUCAACAUGAGGAUCACCCAUGUAGAAGGGAUCUACA | 14.6 | 15.1 |  |  |
| ACCGGGUGUCACGUAUUACCGACAUGAGGAUCACCCAUGUAGGAGGAUAUGCAGACCGAAAUAAAGCAGAAGGCCUACGUUCUC | 10.6 | 46.6 |  |  |
| UGUGGGUCAGGAUAUUCUAUUUAUUACAUGAGGAUCACCCAUGUGAAUGGACAAGGGUGUGAAGAAGGGACUUGUG | 876 | 495 |  |  |
| ACUAGAUGAGGAUAUGCAUAUUUUCGUGUUCUUCUAGAUUAACAUGAGGAUCACCCAUGUAGAAGGCGUCAUUA | 16.5 | 20.3 |  |  |
| UGUUGAUAGCAGAAGGACAUGAGGAUCACCCAUGUAAGGAUACAAAUAUAUGUAGGAUAUGCUAUUGACUAAGAGUGAGCGUUC | 8.55 | 18.9 |  |  |
| GUGGGAAUCACAGGAUAUACAUGCGCCGCUUCGUUCUACAUGAGGAUCACCCAUGUGUGGUCCGUGUAGAAGGGUGUUUGUCAC |  |  | 45.6 | 30.1 |
| GUAGCAUACCGAGGAUAUUCAUAGCGGAAACGCACAUGAGGAUCACCCAUGUGGCGAAAGCCUUGGGAGAAGGCGGAAUGCUAC |  |  | 118 | 18.1 |
| UCAUACGAUGAGGAUAUCUCCGUUAAAGUAUGUAGAGAAGGCGUUACAUGAGGAUCACCCAUGUUUGUGGGCAG | 304 | 385 |  |  |
| CGUGCGUAUGUGAGGAUAUGCUGGUCCUUGGCUCGGCAGAAGGCACAUGAGGAUCACCCAUGUGGUGUCGUACU | 69 | 179 |  |  |
| AAUAAACUCACAGGAUAUAGCAGAGGUCGCGUGAACUUACAGGCAACGAUGCUAGAAGGGUGACCACAUGAGGAUCACCCAUGU |  |  | 520 | 145 |

| Sequence | apparent Kd [1] [nM] | apparent Kd [2] [nM] | apparent Kd [3] [nM] | apparent Kd [4] [nM] |
| --- | --- | --- | --- | --- |
| CCGAUGGUAUACUAGGAUAUGGGCGCCCUUACAUGAGGAUCACCCAUGUUAUCACAAAUCCGCGGCCAGAAGGAGUUCAUGGGAG |  |  | 176 | 134 |
| ACAUGAGGAUCACCCAUGUUAUCCGGGACUUCAAUUAUUUCUAGAAGGCUGUUUACUUGUUAGUCAGAGGAUAUAGAAUUAAAU | 10.7 | 12.5 |  |  |
| ACUUAUUGAGGAUAUACAGAAAAUUACAUGAGGAUCACCCAUGUUCUUCAAUGUAUAUAUGUAGAAGGCAGAAUAG | 14.4 | 27.6 |  |  |
| AGAUGACAAAGUCAUCUCUGGCAGACAUGAGGAUCACCCAUGUAGGAUAUACUACUCAAAGAGUAGUAGAAGGACAUGUGUCUU | 35.9 | 99.4 |  |  |
| UUUAUAUUCAGAGGAUAUUAAUGUAGUAUAACAUAAGAAGGCUGUUUGUUUUGUAAAGUAAUUCUACAUGAGGAUCACCCAUGU |  |  | 21.4 | 16.2 |
| AAGGAGUAAGGAUAUGCUGCUCGUCACUUGCGUGAUGAGUAGCAGAAGGUACAUGAGGAUCACCCAUGUAAAAA | 24.5 | 18.3 |  |  |
| UUGGUUGUCGUAGGAUAUGGAGGAUAUUCCUACAUGAGGAUCACCCAUGUUCGCAUGGAAGAAGGCCAGAAGGACGAUGACCAU |  |  | 10.4 | 4.38 |
| AGUGCGUAUGUGAGGAUAUGCUGGUCCUUGGAUCGGCAGAAGGCACAUGAGGAUCACCCAUGUGGUGUCGUACC | 244 | 34 |  |  |
| ACUGUCCGAGAGAAGGGAACAUGAGGAUCACCCAUGUUACCUCACCCGGUGACGGAACUCCAAGUUCAGGAUAUCUCGAGCGGU | 7.09 | 12.6 |  |  |
| CUUGUACAUGAGGAUCACCCAUGUUAGGAUAUCUCGCCGUCGGCUUGCCGACGGUAUUAGAGAAGGGACUAGGG | 35.4 | 39.5 |  |  |
| GACAUACGCGAUCCUUGGACAUGAGGAUCACCCAUGUACCGGAAGGAUAUCCUUCGCAAAAGCUAGGAGAAGGUUCGGUAGGUC | 26.1 | 86.1 |  |  |
| AAGUUUUUACAAGGAUAUCAAUUUUUUCUAAAUUCAACAUGAGGAUCACCCAUGUAACAAUGGAGUGAGAAGGUGUUUUGGCAA |  |  | 176 | 205 |
| UUGGACGUGGUAGGAUAUGUAGGAUAUUCCUACAUGAGGAUCACCCAUGUUGACAUGGAAGAAGGACAGAAGGACGAUGUCCAU |  |  | 112 | 35 |
| AGCAGACGAGGAUAUGAUAAAGAUCACAUGAGGAUCACCCAUGUAGCGUCGAUAGACGCAUCAGAAGGCGUCUGCU | 16.1 | 16.5 |  |  |
| CUGCGCUAGGAGAAGGGCUAGAGUGUGAUAUAUUUGCCCGCGAGCACAUGAGGAUCACCCAUGUAGCAGGAUAUCCAAGCCGAU | 8.03 | 16.5 |  |  |
| UAAUGAGAGCAGGAUAUCUUAUAAAUGUAUGAAAGAGAAGGGCUCACAUGAGGAUCACCCAUGUGGUCCUAGAU | 34 | 163 |  |  |
| AUAGCAUACCGAGGAUAUUCAUAUAAUAAAUAAACAUGAGGAUCACCCAUGUGGCGAAAGCCUAGGGAGAAGGCGGAAUGCUAC |  |  | 225 | 25.3 |
| UGUUGUAUUACAGGAUAUCUAUUAUUUUAAUUUAGAGAAGGGUAUUCACAUGAGGAUCACCCAUGUAUAUACGAGGAAGUUGUG |  |  | 52.9 | 57.2 |
| UGUCGGAGCAGAGGAUAUUACAUGAGGAUCACCCAUGUAUGAACCAAUAGCUGGAAACAGCAAUGUAAGAAGGCUGCUACGACA | 12.2 | 153 |  |  |
| UUGGUUGUCGUAGGAUAUGUAGGAUAUUCCUACAUGAGGAUCACCCAUGUUCGCAUGGAAGAAGGACAGAAGGACGAUGACCAG |  |  | 1240 | 9.67 |
| UGUUGUAUUACAGGAUAUCUAGUAUUUUUUUUUAGAGAAGGGUAUUCACAUGAGGAUCACCCAUGUAUAUACGAGGAAGUUGUG |  |  | 67.1 | 71.1 |
| UAGUAUAAGGGCAUUAAACAUGAGGAUCACCCAUGUACGAUAGAGGAUAUGCAUUUCAGUUUAGAGUAGAAGGUUAGAGAAUUU | 42.1 | 42.9 |  |  |
| UUAAAUCAUGUAGGAUAUGCAUGGCGAAGCUACGCAGAAGGACAUGAGGAUCACCCAUGUCUCUCCGUCUGCGUACAGACGGAG | 24.6 | 155 |  |  |
| CGUCGAAAGGCGGGUCCAUCACCACAUGAGGAUCACCCAUGUAAGGAUAUCGGACUCAGAAAGAGCGAGAAGGUACAUAGUUAA | 6.01 | 6.53 |  |  |
| GUAGCUAUCGCAGGAUAUCCUCAGCGGAAACGCACAUGAGGAUCACCCAUGUAAAUAAAUAAUUUGGAGAAGGGCGAUAGCUAC |  |  | 323 | 26.8 |
| GCGAGUACGAGAGGAUAUUGACAUGAGGAUCACCCAUGUAUUUGGGAGUGUUCACUGAAUUCUUACGAGAAGGCUCGUACACGC | 244 | 252 |  |  |
| GGUAUCUCCCGUGAGGAUAUGCGGCGUAGAACAUGAGGAUCACCCAUGUCCUUCGAAUGGGUUACGCAGAAGGCACGACGGUACC |  |  | 33.3 | 18.5 |
